Assay results reported in ChEMBL document CHEMBL1158097, “Kahalalide derivatives from the Indian sacoglossan mollusk Elysia grandifolia” (J Nat Prod, 2006).
Activity calls are given as the source filed them. The rule behind the calls is not given here.

Experiments:
Bacillus subtilis = assay: Antibacterial activity against Bacillus subtilis DSM 2109 at 5 ug/disk after 24 hrs by agar diffusion assay; type: functional, organism-based
Saccharomyces cerevisiae = assay: Antifungal activity against Saccharomyces cerevisiae DSM 1333 at 5 ug/disk after 24 hrs by agar diffusion assay; type: functional, organism-based
Cladosporium herbarum = assay: Antifungal activity against Cladosporium herbarum DSM 62121 at 5 ug/disk after 24 hrs by agar diffusion assay; type: functional; conditions: for zone of inhibition at 5 µg/disc: DSM 62121, 24 h, read-out: IZ
[1] = Cytotoxicity against mouse L1578Y cells after 24 hrs by MTT assay; type: functional, cell-based
MCF7 = assay: Cytotoxicity against human MCF7 cells after 24 hrs by MTT assay; type: functional, cell-based; conditions: MCF7, 24 h
How it was run: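 MCF7 cells were exposed to compounds for 24 h, and viability was read as MTT reduction by absorbance of reduced MTT at 560 nm. DMSO served as control. Data are mean ± SEM, n = 3.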

Escherichia coli = assay: Antibacterial activity against Escherichia coli DSM 10290 at 5 ug/disk after 24 hrs by agar diffusion assay; type: functional, organism-based
Cladosporium cucumerinum = assay: Antifungal activity against Cladosporium cucumerinum DSM 62122 at 5 ug/disk after 24 hrs by agar diffusion assay; type: functional; conditions: for zone of inhibition at 5 µg/disc: DSM 62122, 24 h, read-out: IZ
H4IIE = assay: Cytotoxicity against rat H4IIE cells after 24 hrs by MTT assay; type: functional, cell-based
PC-12 = assay: Cytotoxicity against rat PC12 cells after 24 hrs by MTT assay; type: functional, cell-based
HeLa = assay: Cytotoxicity against human HeLa cells after 24 hrs by MTT assay; type: functional, cell-based

For `C/C=C1\NC(=O)[C@H](Cc2ccccc2)NC(=O)[C@@H](C(C)C)NC(=O)[C@@H]([C@H](C)CC)NC(=O)[C@H](NC(=O)[C@H](NC(=O)[C@H](CCCN)NC(=O)[C@H]2CCCN2C(=O)[C@H](NC(=O)[C@@H](NC(=O)[C@@H](NC(=O)[C@H](NC(=O)CCCC(C)C)C(C)C)[C@@H](C)O)C(C)C)C(C)C)[C@H](C)CC)[C@H](C)OC(=O)[C@H](C(C)C)NC1=O` [KAHALALIDE F], the Activity (Bacillus subtilis) was “inactive”, the Activity (Saccharomyces cerevisiae) was “inactive” and the zone of inhibition at 5 µg/disc (Cladosporium herbarum) was 17 mm. The IC50 [1] was 4.26 µM, the IC50 (MCF7) was 0.22 µM and the Activity (Escherichia coli) was “inactive”. The zone of inhibition at 5 µg/disc (Cladosporium cucumerinum) was 24 mm, the Activity (H4IIE) was “inactive” and the Activity (PC-12) was “inactive”. The Activity (HeLa) was “inactive”.

In the case of `C/C=C1\NC(=O)[C@H](Cc2ccccc2)NC(=O)C(C(C)C)NC(=O)C(C(C)C)NC(=O)[C@H](NC(=O)[C@H](NC(=O)[C@H](CCCN)NC(=O)[C@H]2CCCN2C(=O)C(NC(=O)C(NC(=O)C(NC(=O)[C@@H](CCC(=O)O)NC(=O)CCCCCC(C)C)C(C)C)C(C)C)C(C)C)[C@@H](C)CC)[C@@H](C)OC(=O)C(C(C)C)NC1=O` (some centres undefined) [KAHALALIDE R], the Activity (Bacillus subtilis) is reported as “inactive”, the Activity (Saccharomyces cerevisiae) is reported as “inactive” and the zone of inhibition at 5 µg/disc (Cladosporium herbarum) is reported as 16 mm. For the same molecule, the IC50 [1] was 4.28 µM, the IC50 (MCF7) was 0.14 µM and the Activity (Escherichia coli) was “inactive”. The zone of inhibition at 5 µg/disc (Cladosporium cucumerinum) was 24 mm, the Activity (H4IIE) was “inactive” and the Activity (PC-12) was “inactive”. The Activity (HeLa) was “inactive”.

With NYSTATIN the inhibition zone (IZ) (Cladosporium herbarum) was 19 mm and the inhibition zone (IZ) (Cladosporium cucumerinum) was 39 mm.

For `CC(C)CCCCCC1CC(=O)N[C@H](C)C(=O)N[C@H](C)C(=O)NC(CC(C)C)C(=O)N2CCC[C@H]2C(=O)NC(CC(C)C)C(=O)N[C@@H](Cc2c[nH]c3ccccc23)C(=O)O1` (some centres undefined) [KAHALALIDE E], the IC50 (MCF7) was 4.5 µM.

With `C/C=C1\NC(=O)[C@H](Cc2ccccc2)NC(=O)C(C(C)C)NC(=O)C(C(C)C)NC(=O)[C@H](NC(=O)[C@H](NC(=O)[C@H](CCCN)NC(=O)[C@H]2CCCN2C(=O)C(NC(=O)C(NC(=O)C(NC(=O)[C@@H](CCC(=O)O)NC(=O)CCCC(O)CC(C)C)C(C)C)C(C)C)C(C)C)[C@@H](C)CC)[C@@H](C)OC(=O)C(C(C)C)NC1=O` (some centres undefined) [KAHALALIDE S] the Activity (Bacillus subtilis) was “inactive”, the Activity (Saccharomyces cerevisiae) was “inactive” and the Activity (Cladosporium herbarum) was “inactive”. The IC50 (MCF7) was 3.55 µM, the Activity (Escherichia coli) was “inactive” and the Activity (Cladosporium cucumerinum) was “inactive”.
